# Test: Toxicity liver stage against HepG2, at 10uM
# Type: cell-based
# Set-up: test concentration 10 uM, cell line HepG2-A16-CD81EGFP
# Settings: human, HepG2-A16-CD81EGFP cells; read-out: INHIBITION
# How it was run: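 Uninfected HepG2-A16-CD81EGFP cells, 3 × 10^3 per well, 1536-well, plated on prespotted compound at 10 μM final, parasite-free screening media added to match infected plates; puromycin 10 μM positive, DMSO 0.5% negative; run in parallel with 48 h PbLuc assay at 37 °C, 5% CO2; viability by CellTiter-Glo luminescence, normalized to controls.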
row,SMILES,cytotoxicity at 10 µM [%]
1,CC[C@H](C)[C@@H](CO)NC(C)Cc1ccc(F)cc1 (stereo partly specified),-6.27
2,Cc1cnn(CCC(=O)N2CCCN(c3ccccc3C#N)CC2)c1,-2.85
3,NC(=O)c1ccc(OCC(=O)N2CCCC(n3cccn3)C2)cc1 (stereo unspecified),1.3
4,Cn1cc(-c2nc(CN3CCc4c(ncn4C)C3)cs2)cn1,-6.54
5,CC(=O)Nc1ccc(S(=O)(=O)NC(=O)CCC2CCCO2)cc1 (stereo unspecified),-5.11
6,COc1cccc(N2CCC(CNC(=O)N(C)Cc3ccco3)C2)c1 (stereo unspecified),-130
7,Cc1cc(C(=O)N(C)CCN(C)C(=O)OC(C)(C)C)oc1C,3.51
8,CCCS(=O)(=O)NCc1cccnc1Oc1ccc(C)c(F)c1F,-2.19
9,CC(C)(CNC(=O)CSc1nnnn1C1CC1)c1ccccc1F,13.4
10,O=C(c1cc(F)ccc1F)C1CCN(C(=O)c2cnccn2)CC1,-27.2
11,O=C(Nc1nnn[nH]1)c1ccc(-n2cccc2)c(F)c1,-1.63
12,Cc1c(NC(=O)NC2CCOCC2)cccc1C(=O)N1CCCC1,12
13,Cc1ncc(C(=O)NC2CCc3nccn3C2)c(C(C)C)n1 (stereo unspecified),-2.31
14,CCc1cnc(N2CC3(CCN(S(=O)(=O)C4CC4)C3)C2)nc1,-109
15,Cc1ncsc1CN1CC[C@H]2OCC[C@@]2(C(=O)NC(C)C)C1,9.38
16,CCOCC(O)CN1CCN(C(=O)c2cc(F)ccc2C)CC1 (stereo unspecified),-6.69
17,CCOC(=O)CCNC(=O)N1CCN(c2nc3ccccc3n2C)CC1,4.88
18,O=C(CN1CCCCCC1)NCCSc1cnn[nH]1,-7.15
19,CC(C)CN1CCN(C(=O)c2cc(=O)c3ccccc3[nH]2)CC1,-4.92
20,COc1ncccc1CNC(=O)NC(C)Cn1cccn1 (stereo unspecified),-12.5
21,Cc1cc(CS(=O)(=O)NCC2CCCCC2)on1,-18.7
22,CN1CCN(C(=O)c2n[nH]c3c2CN(C2CCOC2)CC3)CC1 (stereo unspecified),1.52
23,O=C(O)Cn1ccc(=O)c2ccccc21,-9.24

row,SMILES,cytotoxicity at 10 µM [%]
1,CCS(=O)(=O)N1CCOC2(CCCN(c3cnccn3)C2)C1 (stereo unspecified),2.66
2,CS(=O)(=O)NCC1CCCN(C(=O)c2ccc(Cl)o2)C1 (stereo unspecified),-10.2
3,CC(=O)N1CCC(C(=O)Nc2nnc(C(F)(F)F)[nH]2)CC1,-3.37
4,CN1CCOC(CNC(=O)C2(c3ccccc3)CCC2)C1 (stereo unspecified),6.17
5,CC(C)[C@@H]1CN(Cc2ccccn2)C[C@H]1NS(=O)(=O)N(C)C,-0.869
6,CC(C)OCCOCC(O)CN(C)C(=O)Nc1ccc(F)cc1Cl (stereo unspecified),10.7
7,CN(C)CCNc1ncccc1CNC(=O)Nc1cc(F)cc(F)c1,2.62
8,O=c1cc(Cn2cncn2)nc2n1CCCN(Cc1ccco1)C2,7.61
9,c1cncc(N2CCCn3nnc(CN4CCOCC4)c3C2)c1,2.46
10,CC(C)n1ccnc1C1CCN(c2nccc(C(F)(F)F)n2)CC1,2.52
11,CNC(=O)CN1CCOC(c2cccc(N)n2)C1 (stereo unspecified),-5.22
12,NC1CCc2c(ccc(=O)n2Cc2ccncc2)C1 (stereo unspecified),-4.16
13,CN1CCN(Cc2cccc(NCc3cc[nH]n3)c2)CC1,11.2
14,CCNc1ncc(C(=O)NC(CC)c2ccnn2C)cn1 (stereo unspecified),-2.4
15,Cn1ccnc1CN1CCC2(CC1)CN(c1ccccc1)C(=O)CO2,-0.414
16,Cc1ccc(N2CCc3c(CN(C)Cc4ccco4)cncc3C2)nn1,-6.57
17,CC(C(=O)N1CCCN(c2ccc(C#N)cc2)CC1)n1ccnc1 (stereo unspecified),-9.75
18,O=C(c1cscn1)N1CCC(O)(Cn2ccc3ccncc32)CC1,-18.2
19,CCS(=O)(=O)c1ccccc1N1CCC(NC(=O)NC2CCCC2)CC1,-16
20,CN(Cc1ccon1)c1nc(-c2ccccn2)nc2c1CCNCC2,-2.45
21,COCC(=O)N1CCC2(CC1)CC(COC)N(c1ncccn1)C2 (stereo unspecified),6.85
22,CNc1ncc(CN(C)C2CCN(C(C)C)CC2)cn1,-3.14
23,O=C(COCc1ccccc1Cl)N1CCN(c2ncccn2)CC1,6.43
